In ChEMBL document CHEMBL4138260, “Novel Naphthalimide Aminothiazoles as Potential Multitargeting Antimicrobial Agents” (ACS Med Chem Lett, 2017):
≈ marks a conversion by molar mass, not a printed value. Calls of active or inactive are those of the source. The calls are words filed in the database; no cut-off is given here.

What was measured:
[1] = test system: Staphylococcus aureus; experiment: Antimicrobial activity against Staphylococcus aureus ATCC 25923 after 24 hrs by two fold serial dilution method; type: functional
Summary of the method: (§1)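 MICs by CLSI-recommended two-fold serial broth dilution against the listed bacterial strains.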

[2] = test system: Escherichia coli; experiment: Antimicrobial activity against Escherichia coli after 24 hrs by two fold serial dilution method; type: functional; summary of the method: as §1
[3] = test system: Staphylococcus aureus; experiment: Antimicrobial activity against methicillin-resistant Staphylococcus aureus after 24 hrs by two fold serial dilution method; type: functional; summary of the method: as §1
[4] = test system: Klebsiella pneumoniae; experiment: Antimicrobial activity against Klebsiella pneumoniae after 24 hrs by two fold serial dilution method; type: functional, organism-based
Summary of the method: (§2)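 MIC determined in vitro by two-fold serial dilution, following the procedure recommended by the Clinical and Laboratory Standards Institute (CLSI).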

[5] = test system: Escherichia coli; experiment: Antimicrobial activity against Escherichia coli ATCC 25922 after 24 hrs by two fold serial dilution method; type: functional; conditions: for MIC: ATCC 25922, 24 h; summary of the method: as §1
[6] = test system: Staphylococcus aureus; experiment: Antimicrobial activity against Staphylococcus aureus ATCC 29213 after 24 hrs by two fold serial dilution method; type: functional; summary of the method: as §1
[7] = test system: Staphylococcus aureus; experiment: Antimicrobial activity against Staphylococcus aureus after 24 hrs by two fold serial dilution method; type: functional, organism-based; summary of the method: as §2
[8] = test system: Enterococcus faecalis; experiment: Antimicrobial activity against Enterococcus faecalis after 24 hrs by two fold serial dilution method; type: functional, organism-based; summary of the method: as §2
[9] = test system: Pseudomonas aeruginosa; experiment: Antimicrobial activity against Pseudomonas aeruginosa after 24 hrs by two fold serial dilution method; type: functional; summary of the method: as §1
[10] = test system: Pseudomonas aeruginosa; experiment: Antimicrobial activity against Pseudomonas aeruginosa ATCC 27853 after 24 hrs by two fold serial dilution method; type: functional; summary of the method: as §1
[11] = test system: Acinetobacter baumannii; experiment: Antimicrobial activity against Acinetobacter baumannii after 24 hrs by two fold serial dilution method; type: functional; summary of the method: as §2
[12] = test system: Acinetobacter baumannii; experiment: Potency index, ratio of chloromycin MIC to compound MIC against Acinetobacter baumannii; type: functional
[13] = test system: Staphylococcus aureus; experiment: Membrane permeabilization of methicillin-resistant Staphylococcus aureus cytoplasmic membrane at 12 times MIC after 60 mins by propidium iodide staining based fluorescence assay; type: functional, organism-based
Summary of the method: (§3)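 Cytoplasmic membrane permeabilization of MRSA or E. coli with propidium iodide. Fluorescence intensity of the compound/PI-treated bacterial mixtures was followed over time up to steady state, with two control groups run in parallel.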

[14] = test system: Staphylococcus aureus; experiment: Antimicrobial activity against methicillin-resistant Staphylococcus aureus measured every 24 hrs post passages for 16 days; type: functional, organism-based
Summary of the method: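 Resistance-development study in MRSA, with MIC re-measured over serial passages. Norfloxacin and chloromycin were run alongside as reference drugs.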

[15] = test system: Staphylococcus aureus; experiment: Bactericidal activity against methicillin-resistant Staphylococcus aureus assessed as log reduction in bacterial count at 4 times MIC measured up to 7 hrs by time kill assay; type: functional
Summary of the method: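 Time-kill kinetics against MRSA with the compound at 4 × MIC. Viable bacteria were counted over time as log CFU/mL.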

[16] = Cytotoxicity against […] RAW264.7 cells assessed as cell viability at 128 ug/ml after 24 hrs by MTT assay; type: cell-based; conditions: read-out: Activity
Summary of the method: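 Cytotoxicity in […] RAW 264.7 macrophages by MTT assay at concentrations up to 128 μg/mL. Read-out was percent cell viability.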

[17] = molecular target: Albumin (Homo sapiens, UniProt P02768); experiment: Binding affinity to human serum albumin by UV-visible absorption spectroscopy; type: ADME; conditions: isolated protein
[18] = test system: Escherichia coli; experiment: Potency index, ratio of chloromycin MIC to compound MIC against Escherichia coli ATCC 25922; type: functional
[19] = test system: Escherichia coli; experiment: Membrane permeabilization of Escherichia coli cytoplasmic membrane at 12 times MIC after 60 mins by propidium iodide staining based fluorescence assay; type: functional, organism-based; summary of the method: as §3
[20] = test system: Escherichia coli; experiment: Potency index, ratio of norfloxacin MIC to compound MIC against Escherichia coli ATCC 25922; type: functional
[21] = test system: DNA; experiment: Induction of methicillin-resistant Staphylococcus aureus DNA intercalation assessed as compound-DNA complex formation incubated for 1 hr by UV-visible absorption spectroscopy; type: nucleic-acid assay

Chain of Albumin (P02768 whole entry): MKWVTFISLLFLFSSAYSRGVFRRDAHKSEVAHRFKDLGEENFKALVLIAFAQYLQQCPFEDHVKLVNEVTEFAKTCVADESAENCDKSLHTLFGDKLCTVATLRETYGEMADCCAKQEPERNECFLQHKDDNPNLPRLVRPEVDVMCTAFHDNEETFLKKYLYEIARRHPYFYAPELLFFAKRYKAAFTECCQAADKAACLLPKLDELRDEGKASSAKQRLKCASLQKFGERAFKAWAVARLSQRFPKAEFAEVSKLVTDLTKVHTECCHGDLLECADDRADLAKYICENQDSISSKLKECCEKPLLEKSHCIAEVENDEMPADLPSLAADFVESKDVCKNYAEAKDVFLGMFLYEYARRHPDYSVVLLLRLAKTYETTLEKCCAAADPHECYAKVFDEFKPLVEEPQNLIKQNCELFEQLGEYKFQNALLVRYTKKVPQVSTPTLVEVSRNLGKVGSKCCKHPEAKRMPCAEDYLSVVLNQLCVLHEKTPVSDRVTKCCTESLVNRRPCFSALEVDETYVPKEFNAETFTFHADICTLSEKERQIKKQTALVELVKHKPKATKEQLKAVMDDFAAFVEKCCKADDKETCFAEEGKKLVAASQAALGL

With `CCCCCCCCCCCCCCCCN1CCN(c2ccc3c4c(cccc24)C(=O)N(Nc2nccs2)C3=O)CC1` the Activity [1] was “inactive”, the Activity [2] was “inactive” and the Activity [3] was “inactive”. The Activity [4] was “inactive”, the Activity [5] was “inactive” and the Activity [6] was “inactive”. The Activity [7] was “inactive”, the Activity [8] was “inactive” and the Activity [9] was “inactive”. The Activity [10] was “inactive” and the Activity [11] was “inactive”.

In the case of `CCCCCCCCCCN1CCN(c2ccc3c4c(cccc24)C(=O)N(Nc2nccs2)C3=O)CC1`, the Activity [1] is reported as “inactive”, the Activity [2] is reported as “inactive” and the Activity [3] is reported as “inactive”. For the same compound, the Activity [4] was “inactive”, the Activity [5] was “inactive” and the Activity [6] was “inactive”. The Activity [7] was “inactive”, the Activity [8] was “inactive” and the Activity [9] was “inactive”. The Activity [10] was “inactive” and the Activity [11] was “inactive”.

In the case of `O=C1c2cccc3c(N4CCOCC4)ccc(c23)C(=O)N1Nc1nccs1`, the Ratio [12] is reported as 2 and the MIC [11] is reported as 8 µg/mL (≈ 21 µM).

For `O=C1c2cccc3c(N4CCNCC4)ccc(c23)C(=O)N1Nc1nccs1`, the Activity [13] was “Active”, the MIC ([1]; ATCC 25923, 24 h) was 4 µg/mL (≈ 10.5 µM) and the MIC [2] was 4 to 16 µg/mL (≈ 10.5 to 42.2 µM). The MIC [3] was 4 µg/mL (≈ 10.5 µM), the MIC [5] was 4 to 16 µg/mL (≈ 10.5 to 42.2 µM) and the Activity [14] was “Active”. It also gave an MIC ([6]; ATCC 29213, 24 h) of 2 µg/mL (≈ 5.27 µM), an Activity [15] of over 3 CFU/ml and a viability at 24 h, 128 ug/ml [16] of 80.1%. The Activity [17] was “Active”, the Ratio [18] was 4 and the Activity [19] was “Active”. For the same compound, the MIC [9] was 4 to 16 µg/mL (≈ 10.5 to 42.2 µM), the MIC ([10]; ATCC 27853, 24 h) was 4 to 16 µg/mL (≈ 10.5 to 42.2 µM) and the Ratio [20] was 2. The Activity [21] was “Active” and the Activity [11] was “inactive”.

With `O=C1c2cccc3c(Br)ccc(c23)C(=O)N1Nc1nccs1` the Activity [1] was “Active”, the Activity [2] was “Active” and the Activity [3] was “Active”. The Activity [4] was “Active”, the Activity [5] was “Active” and the Activity [6] was “Active”. The Activity [7] was “Active”, the Activity [8] was “Active” and the Activity [9] was “Active”. For the same compound, the Activity [10] was “Active” and the Activity [11] was “Active”.

With `CCn1cc(C(=O)O)c(=O)c2cc(F)c(N3CCNCC3)cc21` [NORFLOXACIN] the MIC [5] was 8 µg/mL (≈ 25.1 µM) and the MIC [11] was 8 µg/mL (≈ 25.1 µM).

For `CCCCCCCCCCCCN1CCN(c2ccc3c4c(cccc24)C(=O)N(Nc2nccs2)C3=O)CC1`, the Activity [1] was “inactive”, the Activity [2] was “inactive” and the Activity [3] was “inactive”. For the same compound, the Activity [4] was “inactive”, the Activity [5] was “inactive” and the Activity [6] was “inactive”. The Activity [7] was “inactive”, the Activity [8] was “inactive” and the Activity [9] was “inactive”. The Activity [10] was “inactive” and the Activity [11] was “inactive”.
